We go through 1 compound from ChEMBL document CHEMBL3745678, “Novel β-Carboline/Hydroxamic Acid Hybrids Targeting Both Histone Deacetylase and DNA Display High Anticancer Activity via Regulation of the p53 Signaling Pathway” (J Med Chem, 2015).

In data set [1] the test system is HCT-116. In words: Induction of DNA damage in human HCT116 cells assessed as histone H2AX phosphorylation at S139 after 12 hrs by western blot analysis. The class given is functional, cell-based. The method in brief:
(§1)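 DNA-damage marker. HCT116 cells treated 12 h with compound or vehicle. Lysates immunoblotted with anti-H2AX S139ph, and β-actin served as the control. Relative levels were obtained by densitometric scanning; means ± SD of three separate experiments.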
A general note: Immunoblotting shows a protein as a band on a membrane.

In data set [2] the test system is HCT-116. In words: Induction of DNA damage in human HCT116 cells assessed as histone H2AX phosphorylation at S139 at 1 to 5 uM after 12 hrs by western blot analysis. The class given is functional, cell-based. A digest of the protocol: as §1
Data set [3] has as its target Cellular tumor antigen p53 (Homo sapiens) (UniProt P04637). In words: Activation of p53 in human HCT116 cells assessed as p53 phosphorylation at ser15 residue at 0.1 to 5 uM after 12 hrs by western blot analysis. The class given is cell-based. The conditions noted are these: HCT-116. The method in brief:
(§2)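 HCT116 cells exposed 12 h to compound or vehicle, then lysed on ice in PBS with 1% NP-40, 0.5% deoxycholate, 0.1% SDS and protease inhibitors. Up to 50 µg protein run on SDS-PAGE and immunoblotted for phospho-p53 (Ser15), p53 and p21. Bands quantified by densitometry against β-actin; mean ± SD of three experiments.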

Data set [4] has the same target. The data set can be described thus: Induction of p53 activation in human HCT116 cells assessed as upregulation of p21 expression at 0.1 to 5 uM after 12 hrs by western blot analysis. The conditions noted are these: HCT-116. The class given is cell-based. The method in brief:
as §2

Data set [5] in a line: Acute toxicity in ICR mouse assessed as survival rate at 375 mg/kg, ip measured on day 14. The conditions noted are these: in vivo. It is filed as organism-based. A digest of the protocol: (§3)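 Female ICR mice, single intraperitoneal injection at 585.9, 468.8, […], 300 or 240 mg/kg, or vehicle control, n = 10 per group. Deaths counted at 1 h, 4 h, daily on days 1-4 and over days 5-14. Eating, drinking, body weight and activity observed for 14 days, with survival (%) taken on day 14. LD50 calculated from mortality.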

Data set [6] deals with Mus musculus. The data set can be described thus: Acute toxicity in ICR mouse assessed as abnormality in drinking at 240 mg/kg, ip measured for 14 days. It is filed as organism-based. To be noted: in vivo, 336 h. A digest of the protocol:
as §3

In data set [7] the test system is Mus musculus. The data set can be described thus: Acute toxicity in ICR mouse assessed as body weight change at 240 mg/kg, ip measured for 14 days. It is filed as organism-based. To be noted: in vivo, 336 h. A digest of the protocol: as §3
Data set [8] in a line: Acute toxicity in ip dosed ICR mouse measured for 14 days. The conditions noted are these: in vivo. The class given is organism-based. A digest of the protocol: as §3
Data set [9] concerns Mus musculus. In words: Toxicity in BALB/c mouse xenografted with human HCT116 cells assessed as body weight change at 45 mg/kg, ip measured twice per week over 22 days. It is filed as organism-based, HCT-116. To be noted: in vivo, 528 h.
Data set [10] is described as follows: Antitumor activity against human HCT116 cells xenografted in BALB/c mouse assessed as tumor weight at 90 mg/kg, po measured twice per week over 22 days (reference value: 1.38 +/- 0.13 g). It is filed as functional, HCT-116. For orientation: In xenograft studies the graft and the host belong to different species.
The target in data set [11] is T1, Histone deacetylase 1 (Homo sapiens, UniProt Q13547). The data set can be described thus: Potency index, ratio of IC50 for SAHA to IC50 for test compound for inhibition of human recombinant HDAC1 using Boc-Lys (Ac)-AMC as substrate after 60 mins by fluorometric analysis. The method in brief:
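Recombinant human HDAC1 and HDAC8 incubated with compound dilutions plus Boc-Lys(Ac)-AMC at 37 °C for 60 min, then developer for 30 min. Fluorescence read at ex 355/em 460 nm; activity as % of control and IC50 calculated. Ratios formed from these IC50s; three independent experiments.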

The test system of data set [12] is Mus musculus. In words: Toxicity in BALB/c mouse xenografted with human HCT116 cells assessed as body weight change at 90 mg/kg, po measured twice per week over 22 days. It is filed as organism-based, HCT-116. To be noted: in vivo, 528 h.
In data set [13] the test system is HCT-116. The data set can be described thus: Antitumor activity against human HCT116 cells xenografted in BALB/c mouse assessed as tumor growth inhibition at 45 and 90 mg/kg, ip measured twice per week over 22 days. It is filed as functional, organism-based.
The test system of data set [14] is Mus musculus. The data set can be described thus: Acute toxicity in ICR mouse assessed as death at 240 to 585.9 mg/kg, ip measured after 4 hrs. The class given is organism-based. To be noted: in vivo. The method in brief:
as §3

The subject of data set [15] is Mus musculus. The data set can be described thus: Acute toxicity in ICR mouse assessed as death at 240 to 375 mg/kg, ip measured after 4 hrs. It is filed as organism-based. To be noted: in vivo. A digest of the protocol:
as §3

Data set [16] has as its system Mus musculus. In words: Acute toxicity in ICR mouse assessed as death at 240 to 300 mg/kg, ip measured after 5 to 14 days. It is filed as organism-based. To be noted: in vivo. The method in brief: as §3
Another data set deals with SW480. In words: Antiproliferative activity against human SW480 cells assessed as cell viability after 48 hrs by MTT assay. It is filed as functional, cell-based. To be noted: SW480, 48 h. On the technique in general: Tetrazolium dyes change colour on reduction, which living cells bring about.
Data set [17] concerns the target Histone deacetylase (Homo sapiens) (UniProt Q13547+O15379+Q9UBN7+Q92769+Q9UQL6+Q8WUI4+Q9BY41+Q96DB2+P56524+Q9UKV0+Q969S8). In words: Inhibition of HDAC in human HCT116 cells assessed as increase in acetyl-alpha-tubulin expression after 48 hrs by immunoblotting analysis. The conditions noted are these: HCT-116. It is filed as cell-based. The method in brief:
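HCT116 cells treated 48 h with compound, SAHA or vehicle. Lysates probed by immunoblot for acetyl-histone H3 and acetyl-α-tubulin, with β-actin as loading control. Relative levels by densitometric scanning; means ± SD of three experiments.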

For data set [18], the system named is HCT-116. The data set can be described thus: Selectivity index, ratio of GI50 for rat IEC-18 cells to GI50 for human HCT116 cells. It is filed as functional. The method in brief: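 HCT116 and rat IEC-18 cells incubated 48 h over a 0–5 µM range. Viability measured by MTT and expressed as % of control. GI50 taken from the inhibition curves; three independent experiments.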

Data set [19] has as its system HCT-116. In words: Induction of apoptosis in human HCT116 cells at 1 uM after 48 hrs by annexin V-FITC/propidium iodide staining-based flow cytometric analysis. It is filed as functional. A digest of the protocol: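 HCT116 cells cultured overnight, then exposed in triplicate for 48 h to 0.1, 1.0 or 5.0 µM, SAHA 5.0 µM or vehicle. Stained with FITC-Annexin V/PI for 15 min at room temperature.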

The nature of data set [20]: Upregulation of Bax expression in human HCT116 cells after 48 hrs by western blot analysis. It is filed as functional, cell-based. To be noted: HCT-116. A digest of the protocol:
(§4)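 HCT116 cells treated 48 h with or without compound. Western blots probed for Bax, Bcl-2, cleaved caspase-3 and PARP. Band intensities relative to β-actin by densitometry; means ± SD from three separate experiments.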

For data set [21], the system named is HCT-116. The data set can be described thus: Induction of PARP cleavage in human HCT116 cells at 1 to 5 uM after 48 hrs by western blot analysis. The class given is functional, cell-based. A digest of the protocol: as §4
Data set [22] has as its system HCT-116. In words: Induction of caspase-3 cleavage in human HCT116 cells at 1 to 5 uM after 48 hrs by western blot analysis. It is filed as functional, cell-based. The method in brief:
as §4

Data set [23] concerns the target T1, Histone deacetylase 1. The data set can be described thus: Inhibition of recombinant human HDAC1 using Boc-Lys (Ac)-AMC as substrate after 60 mins by fluorometric analysis.

Active and inactive are the calls of the source. The calls are words filed in the database; no cut-off is given here.

T1 sequence (Q13547 whole entry): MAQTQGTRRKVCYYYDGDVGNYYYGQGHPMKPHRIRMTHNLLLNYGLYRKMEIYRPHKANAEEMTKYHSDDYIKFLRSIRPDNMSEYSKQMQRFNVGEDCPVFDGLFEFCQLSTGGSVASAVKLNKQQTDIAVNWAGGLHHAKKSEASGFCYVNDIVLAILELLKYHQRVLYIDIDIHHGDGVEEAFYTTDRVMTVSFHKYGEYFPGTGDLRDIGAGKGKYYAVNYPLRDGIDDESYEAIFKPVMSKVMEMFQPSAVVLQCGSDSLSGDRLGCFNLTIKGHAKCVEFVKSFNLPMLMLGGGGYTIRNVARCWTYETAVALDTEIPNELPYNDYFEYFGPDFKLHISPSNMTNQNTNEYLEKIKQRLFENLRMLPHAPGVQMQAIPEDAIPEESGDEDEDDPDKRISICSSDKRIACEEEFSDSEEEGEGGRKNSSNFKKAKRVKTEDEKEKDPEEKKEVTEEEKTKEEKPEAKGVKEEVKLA
Chain of Cellular tumor antigen p53 (Homo sapiens) (P04637 whole entry, looked up): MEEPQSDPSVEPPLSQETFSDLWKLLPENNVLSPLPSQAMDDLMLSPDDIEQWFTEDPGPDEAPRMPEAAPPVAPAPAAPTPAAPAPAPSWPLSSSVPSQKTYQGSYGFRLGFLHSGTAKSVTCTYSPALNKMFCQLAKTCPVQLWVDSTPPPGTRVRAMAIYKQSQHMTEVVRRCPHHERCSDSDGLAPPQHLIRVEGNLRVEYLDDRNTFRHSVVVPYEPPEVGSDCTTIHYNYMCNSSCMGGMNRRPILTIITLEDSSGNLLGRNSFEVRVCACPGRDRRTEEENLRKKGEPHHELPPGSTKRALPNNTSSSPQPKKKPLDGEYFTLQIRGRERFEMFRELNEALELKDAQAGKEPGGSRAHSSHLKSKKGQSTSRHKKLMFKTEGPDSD

Broadly, the LD50 is the dose at which mortality reaches 50%. In general, IC50 refers to the concentration at which inhibition is half-maximal. As for `COc1ccc(-c2nc(NC(=O)NCCCC(=O)NO)cc3c2[nH]c2ccccc23)cc1`, the Activity entry in the data set on HCT-116 [1] is “Dose-dependent effect”; in the data set with Mus musculus [6], “Non-toxic”; with Mus musculus [7], “Non-toxic”; in the data set on Mus musculus [9] it was “Non-toxic”; in [10], 0.53 g; in the data set on Mus musculus [12] it was “Non-toxic”. For the same compound, the Activity result with Mus musculus [14] was “Non-toxic”; with Mus musculus [15] it was “Non-toxic”; with Mus musculus [16], “Non-toxic”; with HCT-116 [19], 41.3%; in [20] it was “Dose-dependent effect”. Further, the outcome (with HCT-116 [2]; in data set [3]; in data set [4]; with HCT-116 [21]; in the data set on HCT-116 [22]) was Active. In addition, in data set [5], the survival at 14 day amounted to 70%. This compound also returned an LD50 at 336 h in data set [8] of 472 mg/kg. Further, at Histone deacetylase 1 [11], the Ratio IC50 amounted to 7. The TGI entry in the data set on HCT-116 [13] was “Active”. Besides, the IC50 with SW480 worked out at 1.16 µM; on Histone deacetylase 1 [23], 0.026 µM. Also, in data set [17], the inhibition result is “Dose-dependent effect”. Moreover, the RatioGI50 in the data set with HCT-116 [18] was 5.
